For assay [1], the target named is Cyclin-dependent kinase 1/cyclin B1 (Homo sapiens, UniProt P06493). Put plainly: Inhibition of human cdc2/cyclin B assessed as [32P] incorporation in histone H1 from [gamma32P]ATP. The format is protein-complex assay.
The subject of assay [2] is Saccharomyces cerevisiae. The assay can be described thus: Increase in PCL5 mRNA level in delta snq2, delta pdr5 and delta erg6 knock out yeast YRP1 at 25 µM after 2 hrs by high-density oligonucleotide array. It counts as functional, organism-based. As to conditions: […]. The method in brief:
(§1)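 Drug-sensitized S. cerevisiae cultures grown to late logarithmic phase, then exposed to 25 μM inhibitor for 2 h. Polyadenylated mRNA isolated, converted to biotin-labeled cRNA and hybridized to a set of four high-density arrays carrying more than 260,000 25-nucleotide oligomers. Transcripts scored as changed when they shifted more than twofold in triplicate hybridizations for each of two independent experiments.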

The subject of assay [3] is Saccharomyces cerevisiae. The assay can be described thus: Increase in PHO84 mRNA level in delta snq2, delta pdr5 and delta erg6 knock out yeast YRP1 at 25 µM after 2 hrs by high-density oligonucleotide array. The format is functional, organism-based. To be noted: […]. The essentials:
as §1

Assay [4] relates to Saccharomyces cerevisiae. The assay can be described thus: Increase in PHO80 mRNA level in delta snq2, delta pdr5 and delta erg6 knock out yeast YRP1 at 25 µM after 2 hrs by high-density oligonucleotide array. The format is functional, organism-based. To be noted: […]. The method in brief:
as §1

Assay [5] deals with Saccharomyces cerevisiae. The assay can be described thus: Increase in UB14 mRNA level in delta snq2, delta pdr5 and delta erg6 knock out yeast YRP1 at 25 µM after 2 hrs by high-density oligonucleotide array. As to conditions: […]. The format is functional, organism-based. The method in brief:
as §1

Assay [6] deals with Saccharomyces cerevisiae. The assay can be described thus: Increase in PHO5 mRNA level in delta snq2, delta pdr5 and delta erg6 knock out yeast YRP1 at 25 µM after 2 hrs by high-density oligonucleotide array. The format is functional, organism-based. As to conditions: […]. The method in brief: as §1
Assay [7] relates to Saccharomyces cerevisiae. The assay can be described thus: Growth inhibition of delta snq2, delta pdr5 and delta erg6 knock out yeast YRP1 assessed as synchronization by FACS analysis. The format is functional, organism-based. For orientation: Flow cytometry measures light scatter and fluorescence of single cells or particles in a stream.
The test system of assay [8] is Saccharomyces cerevisiae. The assay can be described thus: Growth inhibition of delta snq2, delta pdr5 and delta erg6 knock out yeast YRP1 after 2 hrs. The format is functional.
Assay [9] has as its target Meiotic mRNA stability protein kinase SSN3 (Saccharomyces cerevisiae S288c, UniProt P39073). Put plainly: Inhibition of yeast W303 Srb10 phosphorylation assessed as [32P] incorporation in histone H1 from [gamma32P]ATP by scintillation counting.
The target in assay [10] is T1, Cyclin-dependent kinase 1 (Saccharomyces cerevisiae S288c, UniProt P00546). The assay can be described thus: Inhibition of yeast W303 cdc28 phosphorylation assessed as [32P] incorporation in histone H1 from [gamma32P]ATP by scintillation counting.
Assay [11] deals with Cyclin-dependent protein kinase PHO85 (Saccharomyces cerevisiae S288c, UniProt P17157). Put plainly: Inhibition of yeast W303 Pho85 phosphorylation assessed as [32P] incorporation in histone H1 from [gamma32P]ATP by scintillation counting.
The subject of assay [12] is Saccharomyces cerevisiae. Put plainly: Increase in PHO81 mRNA level in delta snq2, delta pdr5 and delta erg6 knock out yeast YRP1 at 25 µM after 2 hrs by high-density oligonucleotide array. It counts as functional, organism-based. To be noted: 25 M. The essentials:
as §1

In assay [13] the test system is Saccharomyces cerevisiae. The assay can be described thus: Increase in HSP12 mRNA level in delta snq2, delta pdr5 and delta erg6 knock out yeast YRP1 at 25 µM after 2 hrs by high-density oligonucleotide array. The format is functional, organism-based. To be noted: […]. The method in brief:
as §1

For assay [14], the target named is Serine/threonine-protein kinase KIN28 (Saccharomyces cerevisiae S288c, UniProt P06242). Put plainly: Inhibition of yeast W303 Kin28 phosphorylation assessed as [32P] incorporation in histone H1 from [gamma32P]ATP by scintillation counting.
For assay [15], the target named is Serine/threonine-protein kinase CAK1 (Saccharomyces cerevisiae S288c, UniProt P43568). Put plainly: Inhibition of yeast W303 Cak1 phosphorylation assessed as [32P] incorporation in histone H1 from [gamma32P]ATP by scintillation counting.
Assay [16] has as its system Saccharomyces cerevisiae. Put plainly: Increase in YBR296c mRNA level in delta snq2, delta pdr5 and delta erg6 knock out yeast YRP1 at 25 µM after 2 hrs by high-density oligonucleotide array. To be noted: 25 M. It counts as functional, organism-based. The method in brief:
as §1

Assay [17] concerns Saccharomyces cerevisiae. Put plainly: Growth inhibition of delta snq2, delta pdr5 and delta erg6 knock out yeast YRP1 assessed as induction of uniform arrest morphology. It counts as functional, organism-based.
Assay [18] relates to Saccharomyces cerevisiae. Put plainly: Increase in PHO8 mRNA level in delta snq2, delta pdr5 and delta erg6 knock out yeast YRP1 at 25 µM after 2 hrs by high-density oligonucleotide array. The format is functional, organism-based. As to conditions: […]. The essentials: as §1
In assay [19] the test system is Saccharomyces cerevisiae. Put plainly: Increase in CTT1 mRNA level in delta snq2, delta pdr5 and delta erg6 knock out yeast YRP1 at 25 µM after 2 hrs by high-density oligonucleotide array. It counts as functional, organism-based. As to conditions: 25 M. The essentials: as §1
In assay [20] the test system is MRC5. Put plainly: Cell cycle arrest in human MRC5 cells assessed as accumulation at G1/S phase at low concentration after 18 hrs by FACS analysis. It counts as functional, cell-based.
Assay [21] deals with MRC5. Put plainly: Cell cycle arrest in human MRC5 cells assessed as accumulation at G2/M phase at high concentration after 18 hrs by FACS analysis. It counts as functional, cell-based.
Assay [22] relates to MRC5. Put plainly: Cell cycle arrest in human MRC5 cells assessed as accumulation at G1/S phase at high concentration after 18 hrs by FACS analysis. It counts as functional, cell-based.
Assay [23] in a line: Inhibition of human cAMP-dependent protein kinase.
The nature of assay [24]: Inhibition of human casein kinase 1.
Assay [25] deals with Protein kinase C alpha type (Homo sapiens, UniProt P17252). The assay can be described thus: Inhibition of human PKCalpha.
Assay [26] has as its target Protein kinase C epsilon type (Homo sapiens, UniProt Q02156). Put plainly: Inhibition of human PKCepsilon.
The target of assay [27] is Protein kinase C zeta type (Homo sapiens, UniProt Q05513). Put plainly: Inhibition of human PKCzeta.
Assay [28] deals with Protein kinase C eta type (Homo sapiens, UniProt P24723). The assay can be described thus: Inhibition of human PKCeta.
Assay [29] concerns the target Casein kinase 2 (Homo sapiens, UniProt P67870+P68400+P19784+Q8NEV1). Put plainly: Inhibition of human casein kinase 2. It counts as protein assay.
Assay [30] has as its target Protein kinase C delta type (Homo sapiens, UniProt Q05655). Put plainly: Inhibition of human PKCdelta.
In assay [31] the target is T2, Protein kinase C beta type (Homo sapiens, UniProt P05771). Put plainly: Inhibition of human PKCbeta2.
Assay [32] deals with c-Jun N-terminal kinase, JNK (Homo sapiens, UniProt P45983+P53779+P45984). The assay can be described thus: Inhibition of human JNK.
The target in assay [33] is Cyclin-dependent kinase 4/cyclin D1 (Homo sapiens, UniProt P11802). The assay can be described thus: Inhibition of human cdk4/cyclin D1. It counts as protein-complex assay.
Assay [34] has as its target Protein kinase C gamma type (Homo sapiens, UniProt P05129). The assay can be described thus: Inhibition of human PKCgamma.
The nature of assay [35]: Inhibition of human cGMP-dependent protein kinase.
In assay [36] the target is T2, Protein kinase C beta type. The assay can be described thus: Inhibition of human PKCbeta1.
Assay [37] in a line: Inhibition of human v-abl.
Assay [38] concerns the target Glycogen synthase kinase-3 beta (Homo sapiens, UniProt P49841). The assay can be described thus: Inhibition of human GSK3-beta.
Assay [39] in a line: Inhibition of human Raf kinase.
Assay [40] concerns the target Mitogen-activated protein kinase 3 (Homo sapiens, UniProt P27361). Put plainly: Inhibition of human Erk1.
Assay [41] addresses T3, Cdc2 (Patiria pectinifera, UniProt Q17066). Put plainly: Inhibition of starfish cdc2/cyclin B assessed as [32P] incorporation in histone H1 from 150 µM [gamma32P]ATP.
Assay [42] has as its system NCI-H522. The assay can be described thus: Growth inhibition human NCI-H522 cells. It counts as functional.
Assay [43] has as its system KM12. Put plainly: Growth inhibition human KM12 cells. The format is functional.
Assay [44] addresses T4, Cyclin-dependent kinase 2 (Homo sapiens, UniProt P24941). Put plainly: Inhibition of human cdk2/cyclin A.
The target in assay [45] is Insulin receptor (Homo sapiens, UniProt P06213). The assay can be described thus: Inhibition of human insulin receptor.
Assay [46] is described as follows: Growth inhibition human NCI60 cells. It counts as functional.
For assay [47], the target named is T3, Cdc2. The assay can be described thus: Inhibition of starfish cdc2/cyclin B assessed as [32P] incorporation in histone H1 from 1.5 mM [gamma32P]ATP.
Assay [48] addresses Cyclin-dependent kinase 5/CDK5 activator 1 (Homo sapiens, UniProt Q00535). Put plainly: Inhibition of human cdk5/p35. It counts as protein-complex assay.
Assay [49] addresses T1, Cyclin-dependent kinase 1. Put plainly: Inhibition of Saccharomyces cerevisiae cdc28.
In assay [50] the target is T4, Cyclin-dependent kinase 2. Put plainly: Inhibition of human cdk2/cyclin E.

The term IC50 denotes the concentration that gives 50% inhibition. Broadly, the GI50 is the concentration giving 50% growth inhibition.

Calls of active or inactive are those of the source. The rule behind the calls is not given here.

T2 sequence (P05771 whole entry): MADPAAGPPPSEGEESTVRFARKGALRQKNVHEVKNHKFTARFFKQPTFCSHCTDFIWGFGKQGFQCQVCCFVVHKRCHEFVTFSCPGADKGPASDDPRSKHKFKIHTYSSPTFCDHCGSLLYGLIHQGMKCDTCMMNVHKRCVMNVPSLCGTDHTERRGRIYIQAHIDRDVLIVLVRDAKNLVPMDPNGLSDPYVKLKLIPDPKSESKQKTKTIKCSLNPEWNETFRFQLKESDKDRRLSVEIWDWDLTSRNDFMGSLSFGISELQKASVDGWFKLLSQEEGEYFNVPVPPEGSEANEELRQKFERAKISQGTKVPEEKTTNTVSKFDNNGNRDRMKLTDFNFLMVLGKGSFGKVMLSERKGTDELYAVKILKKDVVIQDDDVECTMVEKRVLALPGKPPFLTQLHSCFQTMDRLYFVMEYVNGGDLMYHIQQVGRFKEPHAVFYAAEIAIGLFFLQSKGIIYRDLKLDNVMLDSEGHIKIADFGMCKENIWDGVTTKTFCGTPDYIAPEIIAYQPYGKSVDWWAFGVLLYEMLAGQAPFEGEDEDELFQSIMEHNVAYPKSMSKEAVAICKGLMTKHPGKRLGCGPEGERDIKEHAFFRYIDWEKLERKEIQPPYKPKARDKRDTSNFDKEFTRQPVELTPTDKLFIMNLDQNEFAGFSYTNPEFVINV
Protein kinase C delta type, sequence (Q05655 whole entry): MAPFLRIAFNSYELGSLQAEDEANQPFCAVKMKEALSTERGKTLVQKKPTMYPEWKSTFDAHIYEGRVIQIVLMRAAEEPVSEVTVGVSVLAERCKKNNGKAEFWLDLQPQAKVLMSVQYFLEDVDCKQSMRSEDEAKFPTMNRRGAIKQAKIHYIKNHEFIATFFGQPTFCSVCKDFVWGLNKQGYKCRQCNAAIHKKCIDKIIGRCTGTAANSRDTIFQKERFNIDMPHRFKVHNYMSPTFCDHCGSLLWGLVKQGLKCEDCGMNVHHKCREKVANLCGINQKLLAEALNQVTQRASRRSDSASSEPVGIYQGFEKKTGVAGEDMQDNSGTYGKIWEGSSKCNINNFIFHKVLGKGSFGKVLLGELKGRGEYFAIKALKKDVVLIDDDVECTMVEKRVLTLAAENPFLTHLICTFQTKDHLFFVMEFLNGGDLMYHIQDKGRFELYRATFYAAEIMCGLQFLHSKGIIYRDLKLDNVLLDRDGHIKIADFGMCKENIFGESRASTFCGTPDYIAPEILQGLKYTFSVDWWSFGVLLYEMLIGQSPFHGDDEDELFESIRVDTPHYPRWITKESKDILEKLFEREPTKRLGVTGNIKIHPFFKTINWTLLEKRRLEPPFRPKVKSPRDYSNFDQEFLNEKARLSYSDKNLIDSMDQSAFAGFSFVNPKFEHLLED
Protein kinase C zeta type, sequence (Q05513 whole entry): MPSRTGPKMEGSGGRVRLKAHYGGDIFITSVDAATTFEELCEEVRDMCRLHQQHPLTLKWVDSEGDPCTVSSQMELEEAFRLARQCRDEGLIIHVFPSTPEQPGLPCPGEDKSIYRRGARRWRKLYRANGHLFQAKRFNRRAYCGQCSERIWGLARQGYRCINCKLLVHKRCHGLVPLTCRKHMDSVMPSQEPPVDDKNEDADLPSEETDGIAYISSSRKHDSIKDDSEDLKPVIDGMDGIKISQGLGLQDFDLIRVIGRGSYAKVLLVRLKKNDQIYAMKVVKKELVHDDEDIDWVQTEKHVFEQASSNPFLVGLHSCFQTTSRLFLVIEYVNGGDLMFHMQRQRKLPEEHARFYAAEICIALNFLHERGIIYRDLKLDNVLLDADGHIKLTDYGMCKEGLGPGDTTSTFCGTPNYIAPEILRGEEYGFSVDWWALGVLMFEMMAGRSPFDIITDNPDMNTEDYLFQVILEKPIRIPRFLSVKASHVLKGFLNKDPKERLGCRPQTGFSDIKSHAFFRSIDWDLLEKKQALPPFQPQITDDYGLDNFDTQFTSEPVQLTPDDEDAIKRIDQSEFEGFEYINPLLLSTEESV
Glycogen synthase kinase-3 beta, sequence (P49841 whole entry): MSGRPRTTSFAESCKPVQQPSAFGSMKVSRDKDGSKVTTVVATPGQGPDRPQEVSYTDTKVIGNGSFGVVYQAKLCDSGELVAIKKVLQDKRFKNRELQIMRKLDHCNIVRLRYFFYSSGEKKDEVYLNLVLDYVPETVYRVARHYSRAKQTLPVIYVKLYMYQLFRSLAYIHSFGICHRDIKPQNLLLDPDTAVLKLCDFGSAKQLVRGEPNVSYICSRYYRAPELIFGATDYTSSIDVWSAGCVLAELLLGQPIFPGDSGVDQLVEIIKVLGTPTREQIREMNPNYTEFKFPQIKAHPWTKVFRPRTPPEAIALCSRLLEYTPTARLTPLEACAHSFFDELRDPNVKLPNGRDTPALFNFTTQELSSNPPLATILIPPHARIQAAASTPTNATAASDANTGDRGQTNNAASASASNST
T3 sequence (Q17066 whole entry): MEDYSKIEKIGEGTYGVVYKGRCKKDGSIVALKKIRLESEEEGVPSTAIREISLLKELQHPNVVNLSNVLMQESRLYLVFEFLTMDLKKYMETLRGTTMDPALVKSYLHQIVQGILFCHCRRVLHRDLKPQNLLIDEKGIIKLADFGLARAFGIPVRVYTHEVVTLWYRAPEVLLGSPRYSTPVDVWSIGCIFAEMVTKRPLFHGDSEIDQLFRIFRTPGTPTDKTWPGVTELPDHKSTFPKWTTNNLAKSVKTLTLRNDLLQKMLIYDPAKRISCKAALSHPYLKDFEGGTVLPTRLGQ
T1 sequence (P00546 whole entry): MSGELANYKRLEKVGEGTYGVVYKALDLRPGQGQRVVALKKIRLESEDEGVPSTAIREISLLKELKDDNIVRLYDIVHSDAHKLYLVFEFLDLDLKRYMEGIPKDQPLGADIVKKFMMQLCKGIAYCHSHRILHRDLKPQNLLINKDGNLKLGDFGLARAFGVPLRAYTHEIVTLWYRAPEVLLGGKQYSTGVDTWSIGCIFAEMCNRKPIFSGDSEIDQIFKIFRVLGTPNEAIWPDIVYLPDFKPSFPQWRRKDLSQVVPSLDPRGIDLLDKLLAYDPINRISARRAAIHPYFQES
Cyclin-dependent kinase 4/cyclin D1, sequence (P11802 whole entry): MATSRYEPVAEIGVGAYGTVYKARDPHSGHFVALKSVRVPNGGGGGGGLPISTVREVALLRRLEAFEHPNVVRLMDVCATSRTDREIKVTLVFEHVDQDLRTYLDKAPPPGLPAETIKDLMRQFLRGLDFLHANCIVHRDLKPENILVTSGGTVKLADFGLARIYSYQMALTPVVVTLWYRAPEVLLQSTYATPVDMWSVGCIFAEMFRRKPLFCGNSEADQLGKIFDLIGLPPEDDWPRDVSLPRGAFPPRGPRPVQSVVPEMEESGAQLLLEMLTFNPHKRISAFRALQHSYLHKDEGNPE
Cyclin-dependent kinase 4/cyclin D1, sequence (P24385 whole entry, further chain): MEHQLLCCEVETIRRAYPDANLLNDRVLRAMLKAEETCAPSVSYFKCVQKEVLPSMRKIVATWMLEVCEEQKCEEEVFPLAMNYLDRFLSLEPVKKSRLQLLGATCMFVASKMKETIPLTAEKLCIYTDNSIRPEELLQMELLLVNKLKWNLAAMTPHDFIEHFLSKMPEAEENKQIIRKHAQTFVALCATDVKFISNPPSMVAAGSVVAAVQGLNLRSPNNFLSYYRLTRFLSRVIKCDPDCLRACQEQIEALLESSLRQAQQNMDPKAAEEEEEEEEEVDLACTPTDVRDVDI

Consider `CC(C)n1cnc2c(Nc3cccc(Cl)c3)nc(NCCO)nc21`, for which, in [1], the IC50 worked out at 0.34 µM.

In the case of `CC(C)n1cnc2c(N(C)c3cccc(Cl)c3)nc(NCCO)nc21`, the result in [2], in assay [3], in assay [4], in assay [5], in assay [6] and in assay [7] was inactive. For the same compound, the outcome in [12], in assay [13], in assay [16], in assay [17], in assay [18] and in assay [19] was inactive. Also, the GI50 in [8] stood at 200 µM. Also, the IC50 in assay [9], in [10], in assay [11], in [14] and in [15] was greater than 500 µM in each case.

On to `COc1ccc(CNc2nc(N(CCO)CCO)nc3c2ncn3C(C)C)cc1`, for which the result in assay [20], in assay [21] and in assay [22] was Active.

For `CC(C)[C@H](CO)Nc1nc(Nc2ccc(C(=O)O)c(Cl)c2)c2ncn(C(C)C)c2n1` [PURVALANOL B], the IC50 in assay [23] is 3.8 µM; in assay [24], greater than 3.33 µM; in assay [25] it was greater than 100 µM; in assay [26] it was greater than 100 µM; in assay [27] it was greater than 100 µM; in assay [28], greater than 100 µM. Besides, the IC50 was greater than 10 µM in assay [29]; greater than 100 µM in assay [30]; greater than 100 µM in assay [31]; greater than 10 µM in [32]; greater than 10 µM in [33]; greater than 100 µM in assay [34]. Moreover, the IC50 was greater than 100 µM in [35]; greater than 100 µM in assay [36]; greater than 100 µM in assay [37]; greater than 10 µM in assay [38]; greater than 10 µM in assay [39]; 3.33 µM in assay [40].

With `CC(C)[C@H](CO)Nc1nc(Nc2cccc(Cl)c2)c2ncn(C(C)C)c2n1` [PURVALANOLA], the IC50 in assay [23] was 9 µM; in assay [41] it was 0.04 µM; in assay [24] it was greater than 3.33 µM; in assay [25], greater than 10 µM; in assay [26] it was greater than 100 µM; in [27], greater than 100 µM. The IC50 in [28] was greater than 100 µM; in [29] it was greater than 10 µM; in assay [30], greater than 100 µM; in [31], greater than 10 µM; in [44] it was 0.07 µM; in assay [45], 5 µM. Besides, the IC50 was greater than 1 µM in assay [32]; 0.85 µM in assay [33]; greater than 10 µM in assay [34]; greater than 10 µM in assay [35]; greater than 10 µM in assay [36]; greater than 10 µM in assay [37]. Further, the IC50 in [38] is greater than 10 µM; in assay [39] it was greater than 1 µM; in [40], 9 µM; in assay [47] it was 0.5 µM; in assay [48] it was 0.075 µM; in assay [49], 0.08 µM. In [50], this compound came in with an IC50 of 0.035 µM. The GI50 in [42] is 0.347 µM; in assay [43] it was 0.076 µM; in assay [46] it was 2 µM.

For the origin of these results see ChEMBL document CHEMBL1153829, “Exploiting chemical libraries, structure, and genomics in the search for kinase inhibitors” (Science, 1998).
